This note sets out measurements from PubChem BioAssay AID488828 (Molecular Libraries Program, Specialized Chemistry Center, …, 2010).

Calls of active or inactive are those of the source.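 Rule for the calls: active = IC50 at or below 10 µM; inactive = the rest.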

Chain of Transitional endoplasmic reticulum ATPase (Homo sapiens) (P55072 whole entry, looked up): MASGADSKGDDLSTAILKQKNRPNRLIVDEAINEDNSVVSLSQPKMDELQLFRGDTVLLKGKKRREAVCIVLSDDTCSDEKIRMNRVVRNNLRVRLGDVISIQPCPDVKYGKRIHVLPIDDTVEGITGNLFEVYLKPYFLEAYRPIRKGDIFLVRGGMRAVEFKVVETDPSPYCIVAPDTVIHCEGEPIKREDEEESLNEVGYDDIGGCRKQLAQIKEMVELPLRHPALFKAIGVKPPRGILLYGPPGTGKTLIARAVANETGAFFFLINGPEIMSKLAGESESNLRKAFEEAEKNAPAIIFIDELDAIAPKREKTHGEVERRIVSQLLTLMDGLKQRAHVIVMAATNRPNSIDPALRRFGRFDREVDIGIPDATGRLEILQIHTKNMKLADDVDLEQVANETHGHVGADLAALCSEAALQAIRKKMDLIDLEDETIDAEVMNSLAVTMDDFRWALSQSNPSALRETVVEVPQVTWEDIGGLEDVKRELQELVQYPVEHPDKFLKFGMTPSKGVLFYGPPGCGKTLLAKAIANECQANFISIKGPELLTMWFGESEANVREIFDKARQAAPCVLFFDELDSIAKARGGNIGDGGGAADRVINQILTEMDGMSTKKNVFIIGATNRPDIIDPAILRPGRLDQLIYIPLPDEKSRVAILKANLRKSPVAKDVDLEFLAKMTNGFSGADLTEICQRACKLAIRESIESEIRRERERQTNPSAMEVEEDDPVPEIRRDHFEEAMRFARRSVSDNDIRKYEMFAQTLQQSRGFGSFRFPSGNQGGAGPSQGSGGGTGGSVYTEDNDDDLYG

The first test has as its target Transitional endoplasmic reticulum ATPase (Homo sapiens) (UniProt P55072). Nature of the test: p97 ATPase inhibitors, SAR follow-up, biochemical, hit optimization round 2 (AID 488828). The conditions noted are these: purified p97 ATPase, Kinase-Glo ATP luminescence. The gist of the method:
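Read-out – IC50, Langmuir fit of remaining activity · Test system – human p97 ATPase · Detection – Kinase-Glo Plus luminescence · Timing – 10 min room-temperature enzyme–compound preincubation, 30 min 37 °C ATP reaction · Medium – Tris pH 7.4, MgCl2, EDTA buffer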
For orientation: IC50 means the midpoint of a concentration-inhibition curve. For the molecule `c1ccc(CNc2nc(N3CCCc4ccccc43)nc3ccccc23)cc1`, the half-maximal inhibitory concentration (IC50) was 4.4 µM. Regarding `CC(C)(C)NC(=O)Nc1ccc2nccnc2c1`, the IC50 is > 30 µM (inactive). The same measure, in the same setting: for `Fc1cccc2nc(NCc3ccccc3)nc(NCc3ccccc3)c12` the value was 1.2 µM; for `c1ccc(Nc2nc(Nc3ccccc3)c3ccccc3n2)cc1`, 2.6 µM; for `O=C1C(C=NCC2CCCO2)=C(O)c2ccccc21` (stereo unspecified), > 30 µM (inactive). As for `CCOC(=O)NC(NC(=O)OCC)C(=O)c1ccc(F)cc1`, the IC50 is > 30 µM (inactive). Same read-out and setting: to `COc1cccc(CNc2nc(Nc3cccc(Cl)c3)nc3ccccc23)c1` belongs 1 µM; to `COc1c(F)cccc1Nc1nc(NCc2ccccc2)c2ccccc2n1`, 1.7 µM.

Turning to `Cc1cccc(CNc2nc(Nc3cccc(Cl)c3)nc3ccccc23)c1`, the concentration for half-maximal inhibition (IC50) was 2.3 µM. Consider `CC(C)Sc1oc(-c2ccco2)nc1S(=O)(=O)c1ccc(F)cc1`, for which the concentration for half-maximal inhibition (IC50) was 3 µM. `CC(=O)Nc1ccc(NC(=O)c2ccccc2F)cc1`: the IC50 was > 30 µM (inactive). For the molecule `COc1cc2nc(NCc3ccccc3)nc(NCc3ccccc3)c2cc1OC`, the IC50 is 4.4 µM.

`Cc1cccc(CNc2nc(Cl)nc3ccccc23)c1`: the IC50 is > 30 µM (inactive). Take `COc1ccc(Nc2nc(NCc3ccccc3)c3ccccc3n2)cc1F`: the IC50 is 0.9 µM. In the case of `c1ccc(CNc2nc(N3CCc4ccccc43)nc3ccccc23)cc1`, the 50% inhibitory concentration (IC50) is 2 µM.

As to `Fc1ccc2c(NCc3ccccc3)nc(NCc3ccccc3)nc2c1`, the IC50 is 2.6 µM. In the case of `COc1ccc2c(NCc3ccccc3)nc(NCc3ccccc3)nc2c1`, the IC50 was 5.7 µM.

On to `Cc1ccc(C2=[N+]([O-])C3(CCCCC/C3=N\O)N(O)C2(C)C)o1` (stereo unspecified), for which the IC50 is > 30 µM (inactive). The same measure, in the same setting: for `Cc1ccccc1CNc1nc(Cl)nc2ccccc12` the value was > 30 µM (inactive). `COc1cccc(CNc2nc(Cl)nc3ccccc23)c1`: the IC50 is > 30 µM (inactive).

Take `Fc1cccc(CNc2nc(Nc3cccc(Cl)c3)nc3ccccc23)c1`: the half-inhibitory concentration (IC50) is 1.2 µM.

Take `Cc1ccc(Nc2nc(NCc3ccccc3)c3ccccc3n2)cc1F`: the 50% inhibitory concentration (IC50) was 0.9 µM. The same measure, in the same setting: for `Cc1ccc(CNc2nc(Nc3cccc(Cl)c3)nc3ccccc23)cc1` the value was 1.4 µM; for `Clc1cccc2nc(NCc3ccccc3)nc(NCc3ccccc3)c12`, 2.2 µM; for `N#Cc1ccc2c(NCc3ccccc3)nc(NCc3ccccc3)nc2c1`, “inactive”.

`c1ccc(CNc2nc(N3CCOc4ccccc43)nc3ccccc23)cc1`: the IC50 was 0.6 µM. Same read-out and setting: for `Fc1ccccc1CNc1nc(Cl)nc2ccccc12` the value was > 30 µM (inactive); for `COc1ccc(CNc2nc(Cl)nc3ccccc23)cc1`, > 30 µM (inactive); for `Clc1cccc(Nc2nc(NCc3ccccc3Cl)c3ccccc3n2)c1`, 4.7 µM. As to `O=C(C1CCCN(S(=O)(=O)c2cnc[nH]2)C1)N(CCc1ccccc1)Cc1ccccc1` (stereo unspecified), the IC50 was > 30 µM (inactive). Take `Clc1nc(NCc2ccc(Br)cc2)c2ccccc2n1`: the IC50 is > 30 µM (inactive). Consider `CC1(C)N(O)CC(c2cccs2)=[N+]1[O-]`, for which the IC50 is > 30 µM (inactive). Still for that read-out and setting: for `Clc1ccc(CNc2nc(Cl)nc3ccccc23)cc1` the value was > 30 µM (inactive). In the case of `COc1ccccc1CNc1nc(Cl)nc2ccccc12`, the IC50 was > 30 µM (inactive). The same measure, in the same setting: to `Cc1ccc(F)cc1Nc1nc(NCc2ccccc2)c2ccccc2n1` belongs 0.8 µM; to `CCN(CC)c1ccc2cc(-c3nc4ccccc4[nH]3)c(=O)oc2c1`, 1.4 µM.

Regarding `Clc1cccc(CNc2nc(Cl)nc3ccccc23)c1`, the IC50 is > 30 µM (inactive). Same read-out and setting: for `Clc1cccc(Nc2nc(NCc3cccc(Br)c3)c3ccccc3n2)c1` the value was 3.7 µM; for `Clc1ccc(CNc2nc(Nc3cccc(Cl)c3)nc3ccccc23)cc1`, 2.8 µM; for `Fc1ccccc1CNc1nc(Nc2cccc(Cl)c2)nc2ccccc12`, 1.8 µM.

Consider `Fc1ccc(CNc2nc(Nc3cccc(Cl)c3)nc3ccccc23)cc1`, for which the concentration for half-maximal inhibition (IC50) is 1.5 µM. For the molecule `FC(F)(F)c1ccc2c(NCc3ccccc3)nc(NCc3ccccc3)nc2c1`, the IC50 is 9.1 µM. Consider `COc1ccc(CNc2nc(Nc3cccc(Cl)c3)nc3ccccc23)cc1`, for which the half-inhibitory concentration (IC50) is 2.3 µM. Still for that read-out and setting: for `Fc1ccccc1-c1nc(NCc2ccccc2)c2ccccc2n1` the value was 1.1 µM.

For the molecule `Cc1c(Cl)cccc1Nc1nc(NCc2ccccc2)c2ccccc2n1`, the IC50 was 0.7 µM.

For `CC(C)n1c2ccccc2c2nnc(SCC(=O)OCN3C(=O)c4ccccc4C3=O)nc21`, the IC50 was > 30 µM (inactive).

For the molecule `Cc1ccc(Cl)cc1Nc1nc(NCc2ccccc2)c2ccccc2n1`, the IC50 was 0.8 µM.

Regarding `Fc1ccc2nc(NCc3ccccc3)nc(NCc3ccccc3)c2c1`, the IC50 was 4.7 µM. Consider `COc1cccc2c(NCc3ccccc3)nc(NCc3ccccc3)nc12`, for which the IC50 was 0.6 µM. Same read-out and setting: for `Clc1nc(NCc2ccccc2Cl)c2ccccc2n1` the value was > 30 µM (inactive).

Take `Clc1ccc2c(NCc3ccccc3)nc(NCc3ccccc3)nc2c1`: the half-maximal inhibitory concentration (IC50) is 5.5 µM.

As for `Clc1cccc(Nc2nc(NCc3ccc(Br)cc3)c3ccccc3n2)c1`, the 50% inhibitory concentration (IC50) was 7.4 µM.

For `Clc1cccc(CNc2nc(Nc3cccc(Cl)c3)nc3ccccc23)c1`, the half-maximal inhibitory concentration (IC50) was 5 µM. Turning to `Fc1ccc(CNc2nc(Cl)nc3ccccc23)cc1`, the IC50 is > 30 µM (inactive).

Take `COc1ccc(Nc2nc(Nc3ccc(OC)cc3)c3ccccc3n2)cc1`: the IC50 entry is “inactive”.

As for `c1ccc(CNc2nc(N3CCNc4ccccc43)nc3ccccc23)cc1`, the IC50 is 0.4 µM.

With `Cc1c(F)cccc1Nc1nc(NCc2ccccc2)c2ccccc2n1`, the 50% inhibitory concentration (IC50) is 0.9 µM. In the case of `Clc1nc(NCc2ccccc2Br)c2ccccc2n1`, the IC50 was > 30 µM (inactive). As for `Fc1cccc(CNc2nc(Cl)nc3ccccc23)c1`, the IC50 is > 30 µM (inactive). The same measure, in the same setting: to `Brc1ccc2c(NCc3ccccc3)nc(NCc3ccccc3)nc2c1` belongs “inactive”.

`Clc1ccc2nc(NCc3ccccc3)nc(NCc3ccccc3)c2c1`: the concentration for half-maximal inhibition (IC50) was 1.6 µM.

With `O=C(NCc1ccco1)c1cc(S(=O)(=O)N2CCOCC2)ccc1Cl`, the IC50 is > 30 µM (inactive). Same read-out and setting: for `COc1ccc(Cl)cc1Nc1nc(NCc2ccccc2)c2ccccc2n1` the value was 1.1 µM; for `Cc1ccc2c(NCc3ccccc3)nc(NCc3ccccc3)nc2c1`, 2.2 µM.

With `Ic1cccc(Nc2nc(NCc3ccccc3)c3ccccc3n2)c1`, the IC50 is 5.2 µM.

As for `Clc1cccc(Nc2nc(NCc3ccccc3Br)c3ccccc3n2)c1`, the half-inhibitory concentration (IC50) is 4 µM. As for `Brc1cccc2c(NCc3ccccc3)nc(NCc3ccccc3)nc12`, the IC50 was 3.3 µM. Consider `COc1ccc2nc(NCc3ccccc3)nc(NCc3ccccc3)c2c1`, for which the IC50 is 7.5 µM. As to `Fc1cccc2c(NCc3ccccc3)nc(NCc3ccccc3)nc12`, the half-maximal inhibitory concentration (IC50) was 3.1 µM.

Turning to `Cc1cc(F)cc(Nc2nc(NCc3ccccc3)c3ccccc3n2)c1`, the IC50 was 0.7 µM. As for `COc1ccc(F)cc1Nc1nc(NCc2ccccc2)c2ccccc2n1`, the IC50 is 6.7 µM.

`O=[N+]([O-])c1cccc(Nc2nc(NCc3ccccc3)c3ccccc3n2)c1`: the half-inhibitory concentration (IC50) is 5.2 µM. On the same count and under the same terms, for `Cc1ccccc1CNc1nc(Nc2cccc(Cl)c2)nc2ccccc12` the value was 4.2 µM; for `O=S(=O)(NC1CCCCC1)c1ccc(Br)cc1`, > 30 µM (inactive). Turning to `COc1ccc(C)cc1NC(=O)c1[nH]c(C)c(C(C)=O)c1C`, the IC50 was > 30 µM (inactive).

In the case of `Cc1ccc(CNc2nc(Cl)nc3ccccc23)cc1`, the IC50 was > 30 µM (inactive). `COc1c(Cl)cccc1Nc1nc(NCc2ccccc2)c2ccccc2n1`: the IC50 is 0.9 µM.

`CN1CCN(S(=O)(=O)c2ccc(NC(=O)c3cccc(S(=O)(=O)N4CCCC4)c3)cc2)CC1`: the IC50 is > 30 µM (inactive). Same read-out and setting: to `Clc1nc(NCc2cccc(Br)c2)c2ccccc2n1` belongs > 30 µM (inactive); to `COc1ccccc1CNc1nc(Nc2cccc(Cl)c2)nc2ccccc12`, 1.6 µM.

Still in this test, the particulars now being: purified p97 ATPase, Kinase-Glo ATP luminescence; at 30 µM (top of the series).
`Clc1ccc(Nc2nc(Nc3cccc(Cl)c3)nc3ccccc23)cc1`: the inhibition entry is “inactive”.
